Test [1] relates to Proteus mirabilis. Briefly: Antibacterial activity against Proteus mirabilis assessed as growth inhibition after 18 hrs by serial dilution method. The format is functional. A digest of the protocol: (§1)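 Agar dilution MIC: serial dilutions in nutrient agar, each spot-inoculated with 0.001 mL of undiluted overnight broth culture. MIC read after 18 h incubation at 37 °C.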
The test system of test [2] is Staphylococcus aureus. Briefly: Antibacterial activity against beta-lactamase producing benzylpenicillin-resistant Staphylococcus aureus Russell assessed as growth inhibition after 18 hrs by serial dilution method. Format: functional.
In test [3] the test system is Salmonella typhi. Briefly: Antibacterial activity against Salmonella typhi assessed as growth inhibition after 18 hrs by serial dilution method. The format is functional, Salmonella enterica subsp. enterica serovar Typhi. Conditions: Salmonella enterica.
For test [4], the system named is Klebsiella aerogenes. Briefly: Antibacterial activity against Klebsiella aerogenes assessed as growth inhibition after 18 hrs by serial dilution method. The format is functional. The method, boiled down: as §1
In test [5] the test system is Shigella sonnei. In words: Antibacterial activity against Shigella sonnei assessed as growth inhibition after 18 hrs by serial dilution method. The format is functional. A digest of the protocol:
as §1

Test [6] deals with Escherichia coli. Briefly: Antibacterial activity against Escherichia coli assessed as growth inhibition after 18 hrs by serial dilution method. The format is functional. A digest of the protocol:
as §1

The subject of test [7] is Staphylococcus aureus. Briefly: Antibacterial activity against Staphylococcus aureus Oxford assessed as growth inhibition after 18 hrs by serial dilution method. The format is functional. The method, boiled down: as §1

This note sets out measurements from ChEMBL document CHEMBL3272355, “Structure--activity relationships in cephalosporins prepared from penicillins. 1. 7beta-Acylamino derivatives of 3-benzyl- and 3-(3-pyridylmethyl)ceph-3-em-4-carboxylic acids” (1977).

Each structure is given as a SMILES string. ≈ marks a conversion by molar mass, not a printed value.

On to `N[C@@H](C(=O)N[C@@H]1C(=O)N2C(C(=O)O)=C(Cc3ccccc3)CS[C@H]12)c1ccccc1`, for which the MIC in test [1] came out at 50 µg/mL (≈ 118 µM); in test [2], 2.5 µg/mL (≈ 5.9 µM); in test [3], 25 µg/mL (≈ 59 µM); in test [4], 25 µg/mL (≈ 59 µM); in test [5] it was 25 µg/mL (≈ 59 µM); in test [6], 25 µg/mL (≈ 59 µM). Further, the MIC in test [7] amounted to 0.1 µg/mL (≈ 0.236 µM).

As to `N[C@@H](C(=O)N[C@@H]1C(=O)N2C(C(=O)O)=C(Cc3cccnc3)CS[C@H]12)c1ccccc1`, the MIC was found to be 5 µg/mL (≈ 11.8 µM) in test [1]; 2.5 µg/mL (≈ 5.89 µM) in test [2]; 1.25 µg/mL (≈ 2.94 µM) in test [3]; 2.5 µg/mL (≈ 5.89 µM) in test [4]; 2.5 µg/mL (≈ 5.89 µM) in test [5]; 2.5 µg/mL (≈ 5.89 µM) in test [6]. Also, the MIC in test [7] was determined as 0.25 µg/mL (≈ 0.589 µM).

As for `O=C(Cc1cccs1)N[C@@H]1C(=O)N2C(C(=O)O)=C(Cc3ccccc3)CS[C@H]12`, the MIC was over 200 µg/mL in test [1]; 10 µg/mL (≈ 24.1 µM) in test [2]; 200 µg/mL (≈ 482 µM) in test [3]; over 200 µg/mL in test [4]; 200 µg/mL (≈ 482 µM) in test [5]; 200 µg/mL (≈ 482 µM) in test [6]. In addition, in test [7], the MIC came out at 0.05 µg/mL (≈ 0.121 µM).

Turning to `CC(=O)N[C@@H]1C(=O)N2C(C(=O)O)=C(Cc3ccccc3)CS[C@H]12`, the MIC in test [1] was over 500 µg/mL; in test [2] it was 2.5 µg/mL (≈ 7.52 µM); in test [3], 500 µg/mL (≈ 1500 µM); in test [4] it was over 500 µg/mL; in test [5], over 500 µg/mL; in test [6], over 500 µg/mL. Further, in test [7], the MIC is 0.5 µg/mL (≈ 1.5 µM).

Consider `O=C(O)C1=C(Cc2ccccc2)CS[C@@H]2[C@H](NC(=O)C(F)(F)F)C(=O)N12`, for which the MIC in test [1] was 500 µg/mL (≈ 1290 µM); in test [2], 12.5 µg/mL (≈ 32.4 µM); in test [3], over 500 µg/mL; in test [4] it was over 500 µg/mL; in test [5], over 500 µg/mL; in test [6] it was over 500 µg/mL. In addition, the MIC in test [7] was found to be 2.5 µg/mL (≈ 6.47 µM).

In the case of `N#CCC(=O)N[C@@H]1C(=O)N2C(C(=O)O)=C(Cc3ccccc3)CS[C@H]12`, the MIC is over 500 µg/mL in test [1]; 0.5 µg/mL (≈ 1.4 µM) in test [2]; 250 µg/mL (≈ 700 µM) in test [3]; over 500 µg/mL in test [4]; 500 µg/mL (≈ 1400 µM) in test [5]; 500 µg/mL (≈ 1400 µM) in test [6]. In test [7], the MIC was found to be 0.12 µg/mL (≈ 0.336 µM).

In the case of `O=C(COc1ccccc1)N[C@@H]1C(=O)N2C(C(=O)O)=C(Cc3ccccc3)CS[C@H]12`, the MIC in test [1] is 500 µg/mL (≈ 1180 µM); in test [2], 0.12 µg/mL (≈ 0.283 µM); in test [3], over 500 µg/mL; in test [4] it was over 500 µg/mL; in test [5], over 500 µg/mL; in test [6], over 500 µg/mL. Further, the MIC in test [7] was 0.02 µg/mL (≈ 0.0471 µM).

Turning to `CCSCC(=O)N[C@@H]1C(=O)N2C(C(=O)O)=C(Cc3ccccc3)CS[C@H]12`, the minimal inhibitory concentration (MIC) was over 125 µg/mL in test [1]; 1.25 µg/mL (≈ 3.18 µM) in test [2]; 125 µg/mL (≈ 318 µM) in test [3]; over 125 µg/mL in test [4]; over 125 µg/mL in test [5]; over 125 µg/mL in test [6]. Further, in test [7], the MIC came out at 0.12 µg/mL (≈ 0.306 µM).

For the compound `O=C(O)CSCC(=O)N[C@@H]1C(=O)N2C(C(=O)O)=C(Cc3ccccc3)CS[C@H]12`, the MIC is 125 µg/mL (≈ 296 µM) in test [1]; 25 µg/mL (≈ 59.2 µM) in test [2]; 250 µg/mL (≈ 592 µM) in test [3]; over 500 µg/mL in test [4]; 250 µg/mL (≈ 592 µM) in test [5]; over 500 µg/mL in test [6]. In addition, the MIC in test [7] came to 5 µg/mL (≈ 11.8 µM).

In the case of `O=C(O)C1=C(Cc2ccccc2)CS[C@@H]2[C@H](NC(=O)[C@H](O)c3ccccc3)C(=O)N12`, the MIC in test [1] is over 500 µg/mL; in test [2], 12.5 µg/mL (≈ 29.4 µM); in test [3] it was 50 µg/mL (≈ 118 µM); in test [4], 50 µg/mL (≈ 118 µM); in test [5], 50 µg/mL (≈ 118 µM); in test [6], 125 µg/mL (≈ 294 µM). In test [7], the MIC turned out to be 0.12 µg/mL (≈ 0.283 µM).

In the case of `O=C(O)C1=C(Cc2ccccc2)CS[C@@H]2[C@H](NC(=O)C(C(=O)Oc3ccccc3)c3ccccc3)C(=O)N12` (stereo partly specified), the MIC in test [1] is 50 µg/mL (≈ 94.6 µM); in test [2] it was 25 µg/mL (≈ 47.3 µM); in test [3], over 100 µg/mL; in test [4], over 100 µg/mL; in test [5], over 100 µg/mL; in test [6], over 100 µg/mL. The MIC in test [7] worked out at 2.5 µg/mL (≈ 4.73 µM).

In the case of `O=C(Cc1ccncc1)N[C@@H]1C(=O)N2C(C(=O)O)=C(Cc3ccccc3)CS[C@H]12`, the MIC is 100 µg/mL (≈ 244 µM) in test [1]; 5 µg/mL (≈ 12.2 µM) in test [2]; 50 µg/mL (≈ 122 µM) in test [3]; 100 µg/mL (≈ 244 µM) in test [4]; 50 µg/mL (≈ 122 µM) in test [5]; 50 µg/mL (≈ 122 µM) in test [6]. In addition, the MIC in test [7] is 0.05 µg/mL (≈ 0.122 µM).

As for `O=C(CSc1ccncc1)N[C@@H]1C(=O)N2C(C(=O)O)=C(Cc3ccccc3)CS[C@H]12`, the MIC was 250 µg/mL (≈ 566 µM) in test [1]; 2.5 µg/mL (≈ 5.66 µM) in test [2]; 250 µg/mL (≈ 566 µM) in test [3]; over 500 µg/mL in test [4]; 250 µg/mL (≈ 566 µM) in test [5]; 250 µg/mL (≈ 566 µM) in test [6]. For the same compound, the MIC in test [7] worked out at 0.05 µg/mL (≈ 0.113 µM).
